This is an account of results in ChEMBL document CHEMBL4190262, “Tuning of β-glucosidase and α-galactosidase inhibition by generation and in situ screening of a library of pyrrolidine-triazole hybrid molecules” (Eur J Med Chem, 2017).

Assay [1] concerns Canavalia ensiformis. The assay can be described thus: Inhibition of jack bean beta-N-acetylglucosaminidase at 1 mM using p-nitrophenyl glycopyranoside preincubated for 5 mins followed by substrate addition measured after 20 mins by visible absorption spectroscopic method relative to control. The essentials:
(§1)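 Test compound at 1 mM in well. Mix: 0.01–0.5 units/mL enzyme plus 10 mM p-nitrophenyl glycopyranoside (aqueous solution), buffered to the enzyme's optimal pH. Enzyme and inhibitor preincubated 5 min at rt. Substrate then added and incubated 20 min at 37 °C. Stopped with sodium borate (pH 9.8). p-Nitrophenolate read at 405 nm. Duplicates averaged.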

Assay [2] is filed under the species Bos taurus. In words: Inhibition of bovine liver beta-glucosidase at 1 mM using p-nitrophenyl glycopyranoside preincubated for 5 mins followed by substrate addition measured after 20 mins by visible absorption spectroscopic method relative to control. The essentials:
as §1

In assay [3] the test system is Cornu aspersum. In words: Inhibition of snail beta-mannosidase at 1 mM using p-nitrophenyl glycopyranoside preincubated for 5 mins followed by substrate addition measured after 20 mins by visible absorption spectroscopic method relative to control. The essentials: as §1
The target of assay [4] is T1, Beta-galactosidase (Aspergillus oryzae) (UniProt B7VU80).
T1 sequence (whole entry): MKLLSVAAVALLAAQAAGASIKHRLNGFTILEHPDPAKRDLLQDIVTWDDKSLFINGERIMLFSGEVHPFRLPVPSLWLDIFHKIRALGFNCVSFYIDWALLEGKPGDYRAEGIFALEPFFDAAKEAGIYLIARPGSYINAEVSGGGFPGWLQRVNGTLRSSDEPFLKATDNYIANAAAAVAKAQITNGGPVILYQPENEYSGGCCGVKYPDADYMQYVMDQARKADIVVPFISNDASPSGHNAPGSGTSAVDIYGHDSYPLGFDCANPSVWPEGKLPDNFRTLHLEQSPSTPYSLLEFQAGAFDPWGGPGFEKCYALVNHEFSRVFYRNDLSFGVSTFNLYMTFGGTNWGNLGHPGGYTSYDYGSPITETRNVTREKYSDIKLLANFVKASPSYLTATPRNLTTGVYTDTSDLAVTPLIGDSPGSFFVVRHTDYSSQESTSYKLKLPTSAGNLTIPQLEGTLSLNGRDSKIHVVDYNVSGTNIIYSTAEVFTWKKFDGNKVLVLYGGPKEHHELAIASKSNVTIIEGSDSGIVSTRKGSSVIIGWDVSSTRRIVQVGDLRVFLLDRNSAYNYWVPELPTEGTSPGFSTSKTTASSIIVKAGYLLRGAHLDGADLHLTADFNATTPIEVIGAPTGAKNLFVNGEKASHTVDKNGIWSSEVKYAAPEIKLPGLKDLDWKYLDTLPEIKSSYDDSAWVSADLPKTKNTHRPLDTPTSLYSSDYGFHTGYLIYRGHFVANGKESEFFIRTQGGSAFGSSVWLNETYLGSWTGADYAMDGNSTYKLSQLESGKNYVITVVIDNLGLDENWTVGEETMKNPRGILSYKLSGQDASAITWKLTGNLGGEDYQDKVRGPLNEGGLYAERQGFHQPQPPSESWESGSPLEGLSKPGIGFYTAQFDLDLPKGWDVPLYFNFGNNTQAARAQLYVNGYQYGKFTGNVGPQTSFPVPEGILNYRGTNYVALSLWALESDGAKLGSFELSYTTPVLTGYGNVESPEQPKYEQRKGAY
The assay can be described thus: Inhibition of Aspergillus oryzae beta-galactosidase at 1 mM using p-nitrophenyl glycopyranoside preincubated for 5 mins followed by substrate addition measured after 20 mins by visible absorption spectroscopic method relative to control. The essentials:
as §1

Assay [5] addresses T2, Lysosomal acid glucosylceramidase (Homo sapiens, UniProt P04062).
T2 sequence (P04062 whole entry): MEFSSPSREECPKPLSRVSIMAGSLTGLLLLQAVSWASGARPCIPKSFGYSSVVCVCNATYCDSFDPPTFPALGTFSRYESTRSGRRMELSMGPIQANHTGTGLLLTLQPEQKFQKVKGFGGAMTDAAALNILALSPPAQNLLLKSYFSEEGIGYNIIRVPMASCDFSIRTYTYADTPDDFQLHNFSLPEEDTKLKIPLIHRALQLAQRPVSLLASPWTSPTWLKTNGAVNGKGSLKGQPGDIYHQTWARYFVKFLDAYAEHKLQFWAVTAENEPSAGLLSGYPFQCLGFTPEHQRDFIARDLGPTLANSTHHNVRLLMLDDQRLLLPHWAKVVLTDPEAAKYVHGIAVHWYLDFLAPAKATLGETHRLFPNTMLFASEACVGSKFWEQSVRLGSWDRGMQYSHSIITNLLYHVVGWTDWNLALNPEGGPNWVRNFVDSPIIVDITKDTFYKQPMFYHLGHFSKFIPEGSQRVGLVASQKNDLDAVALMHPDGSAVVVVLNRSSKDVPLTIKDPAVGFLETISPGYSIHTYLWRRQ
The assay can be described thus: Inhibition of human lysosomal beta-glucocerebrosidase using 4-methylumbelliferyl-beta-D-glucopyranoside as substrate preincubated for 45 mins followed by substrate addition measured after 30 mins by fluorescence spectroscopic method. The essentials: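 Enzyme in 100 mM McIlvaine buffer pH 5.2 with 0.25% sodium taurocholate and 0.1% Triton X-100, with inhibitor. Preincubated at 0 °C for 45 min, then started with 3 mM 4-methylumbelliferyl glycoside substrate solution and incubated 30 min at 37 °C. Stopped with 400 mM glycine-NaOH pH 10.6. 4-Methylumbelliferone fluorescence read at ex 362/em 450 nm.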

Assay [6] is described as follows: Inhibition of almond beta-glucosidase using p-nitrophenyl glycopyranoside preincubated for 5 mins followed by substrate addition measured after 20 mins by visible absorption spectroscopic method. Further details: species or system Prunus dulcis. The essentials: (§2)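 IC50 determined only for compounds giving ≥80% inhibition at 1 mM, read from plots of % inhibition versus inhibitor concentration. p-Nitrophenyl glycopyranoside substrate (10 mM solution) at the enzyme's optimal pH, with 0.01–0.5 units/mL enzyme. 5 min rt preincubation with enzyme, then 20 min at 37 °C. Borate stop (pH 9.8), absorbance at 405 nm. Duplicates averaged.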

Assay [7] concerns the target Alpha-galactosidase (Coffea arabica) (UniProt Q42656). In words: Inhibition of coffee beans alpha-galactosidase at 50 uM using p-nitrophenyl glycopyranoside preincubated for 5 mins followed by substrate addition measured after 20 mins by visible absorption spectroscopic method relative to control. The essentials:
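Crude triazoles from in situ CuAAC (ascorbate/CuSO4, 24 h rt, water-diluted) were screened at 50 μM per well, assuming full conversion. Enzyme was coffee bean α-galactosidase at pH 6, 37 °C, with p-nitrophenyl glycoside substrate and 405 nm read-out. Blanks of CuSO4, ascorbate and each alkyne were run.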

A short description of assay [8]: Selectivity ratio of IC50 for human lysosomal alpha-galactosidase A to IC50 for coffee beans alpha-galactosidase.
The target in assay [9] is Alpha-galactosidase (Coffea arabica, UniProt Q42656). In words: Inhibition of coffee beans alpha-galactosidase using p-nitrophenyl glycopyranoside preincubated for 5 mins followed by substrate addition measured after 20 mins by visible absorption spectroscopic method. The essentials: as §2

pIC50: −log10 of the molar value. Calls of active or inactive are those of the source. The calls are words filed in the database; no cut-off is given here. Where only a bound is given, the exact number is not on record here.

Sequence of Alpha-galactosidase (Coffea arabica) (Q42656 16-378 limits assumed): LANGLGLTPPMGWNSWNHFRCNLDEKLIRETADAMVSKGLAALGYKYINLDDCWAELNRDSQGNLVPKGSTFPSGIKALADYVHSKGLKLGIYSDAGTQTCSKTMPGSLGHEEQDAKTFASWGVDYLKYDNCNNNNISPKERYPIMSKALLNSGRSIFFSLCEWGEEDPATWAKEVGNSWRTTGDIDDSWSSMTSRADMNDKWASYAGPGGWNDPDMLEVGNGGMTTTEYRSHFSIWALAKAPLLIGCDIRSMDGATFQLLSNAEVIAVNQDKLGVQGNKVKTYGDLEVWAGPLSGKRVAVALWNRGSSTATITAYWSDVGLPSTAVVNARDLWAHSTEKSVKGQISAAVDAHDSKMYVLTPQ
Sequence of Alpha-galactosidase (Q42656 whole entry): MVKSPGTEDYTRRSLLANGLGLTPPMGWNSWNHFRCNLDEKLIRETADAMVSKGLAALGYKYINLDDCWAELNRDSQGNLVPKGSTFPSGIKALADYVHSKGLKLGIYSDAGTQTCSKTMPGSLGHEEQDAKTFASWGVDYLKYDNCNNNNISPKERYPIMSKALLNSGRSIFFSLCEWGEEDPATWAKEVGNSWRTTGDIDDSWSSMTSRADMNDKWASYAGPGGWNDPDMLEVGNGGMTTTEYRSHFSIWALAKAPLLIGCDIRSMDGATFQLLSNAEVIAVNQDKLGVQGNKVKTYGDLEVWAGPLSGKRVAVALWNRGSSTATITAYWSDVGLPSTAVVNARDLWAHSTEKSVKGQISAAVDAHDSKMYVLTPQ

With `O[C@@H]1[C@H](O)CN[C@H]1Cn1cc(-c2ccccc2)nn1`, the inhibition entry in assay [1], in assay [3] and in assay [4] was “inactive” throughout. The compound further displayed an inhibition in assay [2] of less than 50%. In addition, the negative-log IC50 (pIC50) was 4.96 in assay [5] and 5.10 in assay [6].
Take `O[C@@H]1[C@H](O)CN[C@@H]1Cn1cc(-c2ccccc2)nn1`: the inhibition in assay [7] stood at 62%; in assay [4], 41%. For the same compound, the Ratio IC50 in assay [8] came to 10. Also, the inhibition entry in assay [1] and in assay [3] was “inactive” each time. The negative-log IC50 (pIC50) in [9] is 4.85; in assay [5] it was 4.55.

A word on the inhibition: it is the percentage by which the read-out fell short of the control. Usually pIC50 stands for the IC50 on a negative log10 scale, so that one unit is a factor of ten. A high value points to a small IC50.
